A selection: hits, their analogues and other compounds. The true share with any hit is near 2.9%.
SENP8 block-1 = SENP8 protease inhibitors, primary screen, biochemical, luminescence | Sentrin-specific protease 8 (Homo sapiens), Q96LD8 | purified SENP8, Z-RLRGG-aminoluciferin cleavage | inhibition, % at 10 µM | 1.2% of 330,000 active | AID 2540, 2010; in the data active = inhibition above about 50%
SENP7 block = SENP7 protease inhibitors, primary screen, biochemical, luminescence, uHTS. Sentrin-specific protease 7 (Homo sapiens), Q9BQF6. recombinant SENP7, Z-RLRGG-aminoluciferin luminescence, 40 min. inhibition, % at 5 µM. 1.5% of 330,000 active;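 active = inhibition above about 50% at the single test dose, limit read from the data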
Target sequence (Q9BQF6 706-1050 limits assumed): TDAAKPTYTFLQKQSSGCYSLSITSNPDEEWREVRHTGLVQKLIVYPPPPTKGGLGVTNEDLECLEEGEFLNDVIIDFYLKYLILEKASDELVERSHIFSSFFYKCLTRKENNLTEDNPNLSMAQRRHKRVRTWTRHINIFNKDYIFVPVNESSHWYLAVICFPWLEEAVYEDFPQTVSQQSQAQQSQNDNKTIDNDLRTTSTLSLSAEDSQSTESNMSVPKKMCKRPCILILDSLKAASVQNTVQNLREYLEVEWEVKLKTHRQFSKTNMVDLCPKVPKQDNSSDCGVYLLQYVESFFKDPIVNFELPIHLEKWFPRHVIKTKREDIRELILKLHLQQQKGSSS
Apaf1 inhib = inhibitors of human Apaf-1 apoptosome, primary screen, biochemical, DEVD-Rh110 fluorescence, uHTS | reconstituted apoptosome caspase-3 activity | Apoptotic protease-activating factor 1 (Homo sapiens), O14727 | inhibition, % at 20 µM | 0.71% of 330,000 active | AID 489030, 2010; active = inhibition of at least 40% at 20 µM
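detection = Rh110 fluorescence intensity | test system = biochemical Apaf-1 apoptosome reconstitution | also added = cytochrome c and DEVD-Rh110 substrate | schedule = 30 min plus 50 min, RT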
SENP1 FRET inh = human SENP1 catalytic domain inhibitors, primary screen, biochemical, FRET, uHTS; recombinant SENP1 catalytic domain, CyPet-SUMO1-YPet FRET cleavage; inhibition, % at 10 µM; 0.21% of 360,000 active; AID 624204, 2012;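 active = inhibition at least 30% at 10 µM, raw YFP signal under a set limit, fluorescence ratio 0.5 to 1.5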
Target sequence (Q9P0U3 419-644 limits assumed): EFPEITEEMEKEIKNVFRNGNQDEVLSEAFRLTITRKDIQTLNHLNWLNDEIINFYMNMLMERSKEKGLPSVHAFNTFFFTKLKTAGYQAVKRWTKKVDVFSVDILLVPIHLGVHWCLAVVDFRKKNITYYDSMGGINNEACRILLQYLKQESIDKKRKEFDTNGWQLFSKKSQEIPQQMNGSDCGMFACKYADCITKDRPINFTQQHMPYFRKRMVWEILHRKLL
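Compound: 10 µM single point, 0.5% DMSO; Test system: hSENP1 catalytic domain, recombinant; Timing: 50 min reaction at room temperature; Technique: FRET, CFP and YFP emission; Control set: no-enzyme wells low, DMSO-plus-enzyme wells high control.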
SENP8 block-2 = human SENP8 protease inhibitors, primary screen, biochemical, fluorescence, Nedd8 protein substrate, uHTS | Sentrin-specific protease 8 (Homo sapiens), Q96LD8 | recombinant SENP8 | inhibition, % at 20 µM | 0.64% of 360,000 active; in the data active = inhibition mostly above about 40%, no sharp cut-off; inactive = mostly below about 27%
SENP6 inh = SENP6 protease inhibitors, primary screen, biochemical, luminescence, uHTS; 1.8% of 330,000 active; Recombinant SENP6 catalytic domain, aminoluciferin luminescence; inhibition, % at 10 µM; Sentrin-specific protease 6 (Homo sapiens), Q9GZR1;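 active = inhibition above about 50% at the single tested dose, limit read from the data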
SENP8 confirm = SENP8 protease inhibitors, retest, confirmation, biochemical, luminescence, single concentration. 40% of 6,200 active. inhibition, % at 12.5 µM. Recombinant SENP8, Z-RLRGG-aminoluciferin luminescence, 60 min. AID 488912, 2010. shares compounds with SENP7 block;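 active = mean inhibition across replicates above about 50%, limit read from the data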
SENP6 conf = SENP6 protease inhibitors, confirmation, biochemical, luminescence, single concentration; shares compounds with SENP7 block; recombinant SENP6, Z-RLRGG-aminoluciferin luminescence; inhibition, % at 12.5 µM; 58% of 6,200 active; AID 488915, 2010
SENP7 conf = SENP7 protease inhibitors, retest, confirmation, biochemical, luminescence, single concentration; recombinant SENP7, Z-RLRGG-aminoluciferin luminescence, 40 min; 69% of 6,200 active; AID 488917, 2010; shares compounds with SENP7 block; inhibition, % at 12.5 µM
Casp3 select = caspase-3 protease inhibitors, confirmation, selectivity assay for SENP inhibitor project, biochemical, single concentration | shares compounds with SENP7 block | purified caspase-3, Z-DEVD-aminoluciferin luminescence, 60 min | inhibition, % at 12.5 µM | 60% of 6,200 active | AID 488918, 2010;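 active = mean inhibition above about 50%, limit read from the data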
Luc interf = interferes with luciferase luminescence in SENP counter-screen. AID 488919. Pre-incubated SENP8/Z-RLRGG-aminoluciferin, luciferase luminescence interference. inhibition, % at 12.5 µM. 39% of 6,200 active. shares compounds with SENP7 block;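 active = mean inhibition above about 50% when retested at one dose, limit read from the data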
Of the large screens only hits and unclear results are named; the others gave an inactive call (follow-up assays come after a bar, where shown).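 The calls were made as follows, unless noted: active = mean inhibition above about 50% in the one-dose retest (limit read from the data); inactive = the rest.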

O=C(Oc1ccc(/C=N/O)cc1)c1ccccc1Cl	SENP8 block-1 63.3, SENP7 block 71.1, SENP6 inh 86.1 | SENP8 confirm 81.1 | SENP6 conf 77.1 | SENP7 conf 93.8 | Casp3 select 77.4 | Luc interf 75.4
CC1(C)CC(NC(=O)c2ccc(-c3ccc([N+](=O)[O-])cc3)o2)CC(C)(C)N1	none
CCN1CCC2(CC1)Oc1c(OC)cccc1C1CC(c3cccnc3)=NN12 (centres undefined)	none
O=C(COC(=O)c1cccnc1Cl)c1ccc(OC(F)F)cc1	SENP8 block-1 71.5, SENP7 block 85.6 | SENP8 confirm inactive | SENP6 conf 77.4 | SENP7 conf 97.2 | Casp3 select 89.2 | Luc interf 78.2
CN(C)c1ccnc(Nc2ccccc2)c1C#N	none
Nc1nonc1C(=O)NCCNS(=O)(=O)c1ccc(Br)cc1	SENP7 block 90 | SENP8 confirm inactive | SENP6 conf inactive | SENP7 conf inactive | Casp3 select inactive | Luc interf inactive
Clc1cc(Cl)c2nc(N3CCCC3)sc2c1	none
Cc1ccccc1S(=O)(=O)NC(=O)C1(C)CCN1C(=O)C1(c2ccc(Cl)cc2)CCC1 (centres undefined)	none (no result: SENP8 block-1, SENP7 block, Apaf1 inhib, SENP6 inh)
CCOC(=O)[C@]12CCCC=C1N(Cc1ccc3c(c1)OCO3)C(=O)[C@H](CC(=O)NCCCN1CCCC1=O)C2	none (no result: SENP8 block-1, SENP7 block, Apaf1 inhib, SENP6 inh)
CCN(CC)S(=O)(=O)c1ccc(N2CCOCC2)c(NC(=O)C2CC2)c1	none
CCN1CCN(Cc2ccc(NC(=O)c3cc(NC(=O)c4ccc5n[nH]nc5c4)cc(OC)c3)cc2C(F)(F)F)CC1	none
CC(C)C(=O)Nc1ccc(-c2nnc(-c3ccccc3)o2)cc1	SENP8 block-1 58, SENP7 block 76, SENP6 inh 61 | SENP8 confirm inactive | SENP6 conf inactive | SENP7 conf inactive | Casp3 select inactive | Luc interf inactive
O=C(O)c1ccc(COc2ccccc2Cl)cc1	SENP8 block-1 57, SENP6 inh 72 | SENP8 confirm inactive | SENP6 conf 66 | SENP7 conf 91 | Casp3 select 85 | Luc interf 70
Cn1c(=O)c2ncn(CC(=O)Nc3cccc(-c4nc5ccccc5s4)c3)c2n(C)c1=O	SENP8 block-1 59.8, SENP6 inh 71.5 | SENP8 confirm inactive | SENP6 conf inactive | SENP7 conf 64.0 | Casp3 select inactive | Luc interf inactive
COc1ccc(C2c3ccc(O)cc3Oc3ncn4nc(-c5ccncc5)nc4c32)cc1OC (centres undefined)	SENP6 inh 67 | SENP8 confirm inactive | SENP6 conf inactive | SENP7 conf inactive | Casp3 select inactive | Luc interf inactive
Nc1cccnc1Sc1ccc(Cl)cc1	SENP6 inh 55 | SENP8 confirm inactive | SENP6 conf inactive | SENP7 conf inactive | Casp3 select inactive | Luc interf inactive
Cc1ccc(-c2ccccc2C2=CC(=O)CC(C)(C)C2=O)cc1	none (no result: SENP8 block-1, SENP7 block, Apaf1 inhib, SENP6 inh)
Cc1ccc(N/C=C/C(=O)c2ccco2)c(O)c1	SENP7 block 56 | SENP8 confirm 55 | SENP6 conf 53 | SENP7 conf 84 | Casp3 select 62 | Luc interf inactive
O=[N+]([O-])c1ccc2nc(N3CCCC3)sc2c1	none
Cc1ccc(/C=C2\SC(=S)N(CC(=O)Nc3cccnc3)C2=O)cc1	none
Oc1ccc(C(=Nc2ccccc2)c2ccccc2)c(O)c1	none (no result: SENP8 block-1, SENP7 block, Apaf1 inhib, SENP6 inh)
COC1CC(C)C(OC)c2cc(O)cc(c2O)NC(=O)C(C)=CC=CC(C)C(OC(N)=O)C(C)=CC(C)C1OC (centres undefined)	none (no result: SENP8 block-1, SENP7 block, Apaf1 inhib, SENP6 inh)
CCSc1nnc(-c2ccc(OC)cc2)o1	none
COc1ccc(C(=O)NC(=O)Nc2cc(C)ccn2)cc1	SENP8 block-1 79.3, SENP6 inh 82.9 | SENP8 confirm 77.6 | SENP6 conf 77.8 | SENP7 conf 93.8 | Casp3 select 92.4 | Luc interf 68.4
CC1(C(=O)NS(=O)(=O)C2CC2)CCCN(C(=O)c2ccc(F)c(Cl)c2)C1 (centres undefined)	none (no result: SENP8 block-1, SENP7 block, Apaf1 inhib, SENP6 inh)
COc1cccc(S(=O)(=O)NC2CCN(C#N)C2)c1 (centres undefined)	none
O=c1cc(-c2ccccc2)oc2ccc(O)cc12	SENP7 block 55.5, SENP6 inh 65.8 | SENP8 confirm 53.7 | SENP6 conf 51.4 | SENP7 conf 81.9 | Casp3 select 65.8 | Luc interf 70.6
CC1(C(=O)Nc2cccc3ccccc23)CCN1C(=O)C1(c2ccccc2)CCCC1 (centres undefined)	none (no result: SENP8 block-1, SENP7 block, Apaf1 inhib, SENP6 inh)
COc1ccc(Nc2ncccc2C(=O)O)cc1	SENP6 inh 57.2 | SENP8 confirm inactive | SENP6 conf inactive | SENP7 conf 75.8 | Casp3 select 81.1 | Luc interf 62.7
COc1ccc(C(=O)O/N=C(\C)c2nccs2)cc1	SENP8 block-1 87, SENP7 block 97, SENP6 inh 79 | SENP8 confirm 73 | SENP6 conf 96 | SENP7 conf 100 | Casp3 select 96 | Luc interf inactive
COc1ccc(-c2cn(Cc3ccc(C(=O)c4ccccc4)cc3)nn2)cc1	SENP8 block-1 77.0, SENP7 block 63.9, SENP6 inh 79.5 (no result: SENP1 FRET inh, SENP8 block-2) | SENP8 confirm inactive | SENP6 conf 62.6 | SENP7 conf inactive | Casp3 select 64.2 | Luc interf inactive

Bioassay records deposited in PubChem BioAssay by Sanford-Burnham Center for Chemical Genomics.
